Measurements from different studies.
Each line is one published result; the experiments were not run side by side.
PDGFRB: Platelet-derived growth factor receptor beta (PDGFRB, Homo sapiens, UniProt P09619)
DYRK1A: Dual specificity tyrosine-phosphorylation-regulated kinase 1A (DYRK1A, Homo sapiens, UniProt Q13627)

| SMILES | target | assay | setting | measurement | result |
| --- | --- | --- | --- | --- | --- |
| Cc1cc(O)c(-c2ccc([C@@H](C)CN(C)C)cc2)c2c1[nH]c(=O)c1sccc12 | Ephrin type-B receptor 3 (EPHB3, Homo sapiens, UniProt P54753) | cell-free assay, inhibitor | 0.1 µM | inhibition | -4.48% |
| C1=C/COCc2cc(ccc2OCCN2CCCC2)Nc2nccc(n2)-c2cccc(c2)COC/1 | PDGFRB | binding | 0.1 µM | remaining binding | 32% |
| C#Cc1cc(-c2cc(Nc3nc(N[C@@H](C)c4ccc(F)cn4)ncc3Cl)n[nH]2)ccc1C=O | Dual specificity tyrosine-phosphorylation-regulated kinase 3 (DYRK3, Homo sapiens, UniProt O43781) | enzyme activity, inhibitor | 0.2 µM | inhibition | 4.84% |
| Nc1ncnc2c1ncn2[C@@H]1O[C@H](COP(=O)(O)OP(=O)(O)O)[C@@H](O)[C@H]1O | Inositol-tetrakisphosphate 1-kinase (Homo sapiens, UniProt Q13572) | enzyme activity, substrate |  | Km | 1.5 µM |
| Cc1cc(F)cc2c(CCC(=O)N[C@@H]3C(=O)NC[C@H]3O)c(-c3ccc(F)cc3)[nH]c12 | Muscarinic acetylcholine receptor M3 (CHRM3, Homo sapiens, UniProt P20309) | cell-free assay | 10 µM | inhibition | 0% |
| Cc1nc(Sc2nc(C)nc3sc4c(c23)CCC4)c2c3c(sc2n1)CCC3 | DYRK1A | enzyme activity, inhibitor, ADP detection | 10 µM | inhibition | 47.4% |
| COc1ccc2oc(-c3ccc4nc(N)oc4c3)c/c(=N\c3ccccc3NC(=O)CCN)c2c1 | Dual specificity tyrosine-phosphorylation-regulated kinase 1B (DYRK1B, Homo sapiens, UniProt Q9Y463) | binding, competition with immobilised ligand | 1 µM | remaining binding | 102% |
| Brc1cc(Br)c2ccncc2c1Br | DYRK1A | enzyme activity, inhibitor, ADP detection | 10 µM | inhibition | 41.5% |
| CCCCC(=O)Nc1ccc(-c2ccc3ncn(CCC)c(=O)c3c2)cn1 | Serine/threonine-protein kinase 25 (STK25, Homo sapiens, UniProt O00506) | binding, competition with immobilised ligand | 0.5 µM | remaining binding | 85% |
| CC1(C)Oc2ccc3ccc(=O)oc3c2C/C1=N/O | DYRK1A | enzyme activity, inhibitor, ADP detection | 10 µM | inhibition | 38.6% |
| NC/C(=C\F)COc1cccc(Cn2c(=S)[nH]c(=O)c3[nH]cnc32)c1 | Neuropeptide Y receptor type 2 (NPY2R, Homo sapiens, UniProt P49146) | ligand displacement, radioligand | 10 µM | inhibition | < 50% |
| O=C1C2C3CC(C(Br)C3Br)C2C(=O)N1CC1CCCO1 (stereo not shown) | DYRK1A | enzyme activity, inhibitor, ADP detection | 10 µM | inhibition | 41.5% |
| N#Cc1ccc(NC(=O)Nc2ccccc2)cc1 | PDGFRB | cell-free assay, competition with immobilised ligand | 25 µM | inhibition | 67% |
